Measurements of several laboratories.
Target: Serine/threonine-protein kinase ULK1 (ULK1, Homo sapiens, UniProt O75385)
Sequence (O75385 1-1050, as in one of the studies): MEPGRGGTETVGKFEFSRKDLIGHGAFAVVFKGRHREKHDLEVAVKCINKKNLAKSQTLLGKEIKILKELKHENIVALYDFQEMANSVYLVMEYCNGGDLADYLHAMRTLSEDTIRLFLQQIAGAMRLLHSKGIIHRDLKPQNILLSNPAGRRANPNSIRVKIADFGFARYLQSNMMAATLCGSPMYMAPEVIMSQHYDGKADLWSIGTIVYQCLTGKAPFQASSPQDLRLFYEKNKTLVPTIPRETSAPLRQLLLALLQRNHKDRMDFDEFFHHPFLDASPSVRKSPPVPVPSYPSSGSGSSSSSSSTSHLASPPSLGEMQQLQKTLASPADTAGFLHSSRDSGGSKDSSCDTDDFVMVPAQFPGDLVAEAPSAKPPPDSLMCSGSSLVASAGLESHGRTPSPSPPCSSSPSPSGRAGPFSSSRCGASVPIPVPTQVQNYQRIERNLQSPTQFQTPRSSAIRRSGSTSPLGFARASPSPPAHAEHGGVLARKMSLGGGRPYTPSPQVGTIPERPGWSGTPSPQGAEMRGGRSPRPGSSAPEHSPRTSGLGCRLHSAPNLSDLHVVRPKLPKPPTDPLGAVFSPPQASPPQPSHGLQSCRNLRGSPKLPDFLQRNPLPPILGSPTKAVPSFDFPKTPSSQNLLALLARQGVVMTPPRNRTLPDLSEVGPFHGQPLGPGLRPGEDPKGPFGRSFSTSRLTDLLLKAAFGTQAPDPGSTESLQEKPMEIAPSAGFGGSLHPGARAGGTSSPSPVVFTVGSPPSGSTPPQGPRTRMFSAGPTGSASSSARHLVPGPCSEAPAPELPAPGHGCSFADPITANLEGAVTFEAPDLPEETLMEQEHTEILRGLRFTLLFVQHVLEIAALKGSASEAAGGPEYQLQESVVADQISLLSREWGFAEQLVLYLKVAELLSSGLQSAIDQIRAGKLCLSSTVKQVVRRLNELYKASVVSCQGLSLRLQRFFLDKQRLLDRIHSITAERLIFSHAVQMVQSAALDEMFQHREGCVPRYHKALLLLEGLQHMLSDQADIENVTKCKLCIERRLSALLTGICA

COc1ccc2oc(-c3ccc4nc(N)oc4c3)c/c(=N\c3ccccc3NC(=O)CCN)c2c1
remaining binding (binding; 1 µM): 99%

C1=C/COCc2cc(ccc2OCCN2CCCC2)Nc2nccc(n2)-c2cccc(c2)COC/1
remaining signal (cell-free assay; 0.1 µM): 90%

C=CC(=O)N1CCC([C@@H]2CCNc3c(C(N)=O)c(-c4ccc(Oc5ccccc5)cc4)nn32)CC1
inhibition (enzyme activity, inhibitor; 1 µM): 0%

CCCCC(=O)Nc1ccc(-c2ccc3ncn(CCC)c(=O)c3c2)cn1
remaining binding (binding, competition with immobilised ligand; 0.5 µM): 94%

C[C@]1(O)CCCN(c2nc(Nc3ccc(S(=O)(=O)N[C@H]4CC[C@H](CN5CCN(c6ccc(C7CCC(=O)NC7=O)cc6F)CC5)CC4)cc3F)ncc2C(F)(F)F)C1 (stereo partly drawn)
remaining binding (binding, competition with immobilised ligand; 1 µM): 49%

C[C@H]1CC[C@H](n2c3cnccc3c3cnc(Nc4ccc5c(n4)CCN(C(=O)CO)C5)nc32)CC1
remaining signal (cell-free assay; 1 µM): 94%

Cc1cc(S(=O)(=O)N[C@H]2CC[C@H](CN3CCN(c4ccc(C5CCC(=O)NC5=O)cc4F)CC3)CC2)ccc1Nc1ncc(C(F)(F)F)c(N2CCC[C@](C)(O)C2)n1 (stereo partly drawn)
remaining binding (binding, competition with immobilised ligand; 1 µM): 5.7%

CO[C@@H]1[C@H](N(C)C(=O)c2ccccc2)C[C@H]2O[C@]1(C)n1c3ccccc3c3c4c(c5c6ccccc6n2c5c31)C(=O)NC4
inhibition (enzyme activity, inhibitor; 1 µM): 7%

COc1ccc2[nH]c3c4[nH]c5ccc(OC)cc5c4c4c(c3c2c1)C(=O)NC4=O
remaining binding (binding; 1 µM): 100%
